Data taken from ChEMBL document CHEMBL4665652, “Discovery of novel quinoline sulphonamide derivatives as potent, selective and orally active RORγ inverse agonists” (Bioorg Med Chem Lett, 2019).

Legend:
[1] = Stability in mouse microsomes assessed as unbound intrinsic clearance; type: ADME, Microsome
Summary of the method: (§1)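 Unbound intrinsic clearance measured in human and mouse liver microsomes, expressed in L/h/kg. Values are geometric means of at least two separate runs.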

[2] = Stability in human microsomes assessed as unbound intrinsic clearance; type: ADME, Microsome; summary of the method: as §1
[3] = target: T1, Nuclear receptor ROR-gamma (Homo sapiens, UniProt P51449); test: Inverse agonist activity at RORgamma in human CD4+ T cells assessed as inhibition of IL17A secretion after 72 hrs by ELISA; type: cell-based, CD4+ve Th
T1 sequence (P51449 whole entry): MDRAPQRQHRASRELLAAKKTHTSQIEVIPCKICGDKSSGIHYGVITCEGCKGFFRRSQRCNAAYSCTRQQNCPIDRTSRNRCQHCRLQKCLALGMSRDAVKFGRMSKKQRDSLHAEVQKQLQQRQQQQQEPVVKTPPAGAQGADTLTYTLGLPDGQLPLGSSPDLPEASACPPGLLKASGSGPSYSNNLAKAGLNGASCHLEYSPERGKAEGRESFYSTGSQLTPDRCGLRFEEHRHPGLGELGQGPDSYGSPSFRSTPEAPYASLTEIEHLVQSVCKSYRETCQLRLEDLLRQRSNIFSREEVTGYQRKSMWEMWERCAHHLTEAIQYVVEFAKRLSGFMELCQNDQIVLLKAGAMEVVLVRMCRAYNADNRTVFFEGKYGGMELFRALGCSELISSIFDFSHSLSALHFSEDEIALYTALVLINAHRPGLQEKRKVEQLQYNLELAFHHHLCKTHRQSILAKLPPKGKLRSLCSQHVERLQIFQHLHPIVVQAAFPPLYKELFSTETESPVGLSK

[4] = target: T1, Nuclear receptor ROR-gamma; test: Inverse agonist activity at pSG5GAL4-DBD/LBD fused human RORgamma receptor expressed in COS7 cells co-expressing 5 copies of GAL4 response element after 18 hrs by luciferase reporter gene based assay; type: cell-based
Mus musculus = test: Immunosuppressive activity in po dosed PLP (139 to 151 residues)-induced experimental autoimmune encephalomyelitis mouse model assessed as incidence of disease administered twice starting from immunization relative to control; type: functional
Summary of the method: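 EAE induced in mice by immunization with proteolipid protein peptide PLP139-151; ascending paralysis develops 10–12 days post-immunization. Compound dosed orally b.i.d. starting from immunization. Disease onset/incidence scored relative to control.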

SMILES	CL free [1]	CL free [2]	EC50 [3]	EC50 [4]	Activity (Mus musculus)
CNC(=O)[C@@H]1CCCN1S(=O)(=O)c1ccc(Cl)c(COc2cccc3c(OCc4ccccc4)cc(C(C)C)nc23)c1Cl	1220 mL/min/kg	667 mL/min/kg	–	–	–
CNC(=O)[C@@H]1CCCN1S(=O)(=O)c1ccc(Cl)c(COc2cccc3c(-c4ccncc4)cc(C)nc23)c1Cl	550 mL/min/kg	217 mL/min/kg	–	–	–
CNC(=O)[C@@H]1CCCN1S(=O)(=O)c1ccc(Cl)c(COc2cccc3c(-c4ccccc4)cc(C)nc23)c1Cl	–	–	0.89 µM	0.32 µM	–
CNC(=O)[C@@H]1CCCN1S(=O)(=O)c1ccc(Cl)c(COc2cccc3c(-n4ccnc4)cc(C(C)C)nc23)c1Cl	130 mL/min/kg	33 mL/min/kg	–	0.52 µM	–
CNC(=O)[C@@H]1CCCN1S(=O)(=O)c1ccc(Cl)c(COc2cccc3c(-n4ccnc4)cc(C(F)(F)F)nc23)c1Cl	130 mL/min/kg	17 mL/min/kg	3.32 µM	0.17 µM	–
Cc1cc(C(F)(F)F)c2cccc(OCc3c(Cl)ccc(S(=O)(=O)N4CCC[C@H]4C(N)=O)c3Cl)c2n1	12600 mL/min/kg	167 mL/min/kg	0.47 µM	0.44 µM	–
CNC(=O)[C@@H]1CCCN1S(=O)(=O)c1cccc(COc2cccc3c(C(F)(F)F)cc(C)nc23)c1	767 mL/min/kg	50 mL/min/kg	–	> 10 µM	–
CCN(c1ccc(C(O)(C(F)(F)F)C(F)(F)F)cc1)S(=O)(=O)c1ccccc1	–	–	0.93 µM	1.08 µM	–
CNC(=O)[C@@H]1CCCN1S(=O)(=O)c1ccc(Cl)c(COc2cccc3c(-c4ccccn4)cc(C)nc23)c1Cl	733 mL/min/kg	183 mL/min/kg	–	–	–
Cc1cc(C(F)(F)F)c2cccc(OCc3c(Cl)ccc(S(=O)(=O)N4CCC[C@H]4CO)c3Cl)c2n1	1630 mL/min/kg	250 mL/min/kg	0.83 µM	0.96 µM	–
CNC(=O)[C@@H]1CCCN1S(=O)(=O)c1ccc(Cl)c(COc2cccc3c(-n4ccnc4)cc(C)nc23)c1Cl	267 mL/min/kg	33 mL/min/kg	3 µM	1.36 µM	–
Cc1cc(C(F)(F)F)c2cccc(OCc3c(Cl)ccc(S(=O)(=O)N4CCCC4)c3Cl)c2n1	967 mL/min/kg	233 mL/min/kg	–	–	–
CNC(=O)[C@@H]1CCCN1S(=O)(=O)c1ccc(Cl)c(COc2cccc3c(-c4cncn4C)cc(C)nc23)c1Cl	120 mL/min/kg	33 mL/min/kg	1.39 µM	1.51 µM	–
Cc1cc(C(F)(F)F)c2cccc(OCc3c(Cl)ccc(S(=O)(=O)N4CCCCC4)c3Cl)c2n1	1000 mL/min/kg	233 mL/min/kg	–	–	–
CNC(=O)[C@@H]1CCCN1S(=O)(=O)c1ccc(Cl)c(COc2cccc3c(C(F)(F)F)cc(C(C)C)nc23)c1Cl	1630 mL/min/kg	500 mL/min/kg	0.77 µM	0.17 µM	–
CNC(=O)[C@@H]1CCCN1S(=O)(=O)c1ccc(Cl)c(COc2cccc3c(-c4cccnc4)cc(C)nc23)c1Cl	700 mL/min/kg	233 mL/min/kg	1.01 µM	0.1 µM	–
Cc1cc(C(F)(F)F)c2cccc(OCc3c(Cl)ccc(S(=O)(=O)N4C[C@@H](C)O[C@@H](C)C4)c3Cl)c2n1	933 mL/min/kg	317 mL/min/kg	–	0.22 µM	–
CNC(=O)[C@@H]1CCCN1S(=O)(=O)c1ccc(Cl)c(COc2cccc3c(OCc4ccccc4)cc(C)nc23)c1Cl	1820 mL/min/kg	467 mL/min/kg	–	0.88 µM	–
CCCCCCCCc1ccc(CCC(N)(CO)CO)cc1 [FINGOLIMOD]	–	–	–	–	0%
Cc1cc(C(F)(F)F)c2cccc(OCc3c(Cl)ccc(S(=O)(=O)N4CCC(CCO)CC4)c3Cl)c2n1	1080 mL/min/kg	367 mL/min/kg	–	0.39 µM	–
CNC(=O)[C@@H]1CCCN1S(=O)(=O)c1ccc(Cl)c(COc2cccc3c(-c4nccn4C)cc(C)nc23)c1Cl	917 mL/min/kg	120 mL/min/kg	–	> 10 µM	–
Cc1cc(C(F)(F)F)c2cccc(OCc3c(Cl)ccc(S(=O)(=O)N4CCC[C@H]4C(=O)O)c3Cl)c2n1	13 mL/min/kg	8.3 mL/min/kg	–	1.39 µM	–
COC[C@@H]1CCCN1S(=O)(=O)c1ccc(Cl)c(COc2cccc3c(C(F)(F)F)cc(C)nc23)c1Cl	1620 mL/min/kg	450 mL/min/kg	0.16 µM	0.16 µM	–
CCc1cc(C(F)(F)F)c2cccc(OCc3c(Cl)ccc(S(=O)(=O)N4CCC[C@H]4C(=O)NC)c3Cl)c2n1	1280 mL/min/kg	300 mL/min/kg	0.21 µM	0.35 µM	–
CNC(=O)[C@@H]1CCCN1S(=O)(=O)c1ccc(Cl)c(COc2cccc3c(C(F)(F)F)cc(C)nc23)c1Cl	1380 mL/min/kg	250 mL/min/kg	–	–	–
Cc1cc(C(F)(F)F)c2cccc(OCc3c(Cl)ccc(S(=O)(=O)N4CC[C@@H](N(C)C)C4)c3Cl)c2n1	867 mL/min/kg	167 mL/min/kg	–	0.91 µM	–
Cc1cc(C(F)(F)F)c2cccc(OCc3c(Cl)ccc(S(=O)(=O)N4CCC(C#N)CC4)c3Cl)c2n1	1720 mL/min/kg	433 mL/min/kg	–	0.76 µM	–
CNC(=O)[C@@H]1CCCN1S(=O)(=O)c1ccc(Cl)c(COc2cccc3c(-c4ccncc4)cc(C(C)C)nc23)c1Cl	633 mL/min/kg	333 mL/min/kg	1.83 µM	0.22 µM	–
